Results reported in ChEMBL document CHEMBL1275272, “Synthesis, characterization and antimicrobial activity of some disubstituted 1,3,4-oxadiazoles carrying 2-(aryloxymethyl)phenyl moiety” (2010).
Converted amounts (≈) assume the structure as drawn.

How the values were obtained:
Format in all cases: functional
Escherichia coli = assay: Antibacterial activity against Escherichia coli after 16 to 18 hrs by serial dilution method; conditions: for MIC: Escherichia coli
Summary of the method: (§1)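 The test compound was dissolved in DMF and serially diluted. A standard drop of the prepared microbial culture was added to each dilution, and tubes were incubated at 37 °C for 16–18 h. MIC was taken as the highest dilution that stayed clear with no visible turbidity.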

Pseudomonas aeruginosa = assay: Antibacterial activity against Pseudomonas aeruginosa after 16 to 18 hrs by serial dilution method; conditions: for MIC: Pseudomonas aeruginosa; summary of the method: as §1
Staphylococcus aureus = assay: Antibacterial activity against Staphylococcus aureus after 16 to 18 hrs by serial dilution method; conditions: for MIC: Staphylococcus aureus; summary of the method: as §1
Aspergillus flavus = assay: Antifungal activity against Aspergillus flavus after 16 to 18 hrs by serial dilution method; conditions: for MIC: Aspergillus flavus; summary of the method: as §1
Talaromyces marneffei = assay: Antifungal activity against Penicillium marneffei after 16 to 18 hrs by serial dilution method; conditions: for MIC: Talaromyces marneffei; summary of the method: as §1
[1] = tested on: Trichophyton mentagrophytes; assay: Antifungal activity against Trichophyton mentagrophytes after 16 to 18 hrs by serial dilution method; conditions: for MIC: Trichophyton mentagrophytes
Klebsiella pneumoniae = assay: Antibacterial activity against Klebsiella pneumoniae after 16 to 18 hrs by serial dilution method; conditions: for MIC: Klebsiella pneumoniae
Aspergillus fumigatus = assay: Antifungal activity against Aspergillus fumigatus after 16 to 18 hrs by serial dilution method; conditions: for MIC: Aspergillus fumigatus

MIC (Escherichia coli) [µg/mL] | MIC (Pseudomonas aeruginosa) [µg/mL] | MIC (Staphylococcus aureus) [µg/mL] | MIC (Aspergillus flavus) [µg/mL] | MIC (Talaromyces marneffei) [µg/mL] | MIC [1] [µg/mL] | MIC (Klebsiella pneumoniae) [µg/mL] | MIC (Aspergillus fumigatus) [µg/mL] | SMILES | inhibition zone (IZ) (Escherichia coli) [mm] | inhibition zone (IZ) (Pseudomonas aeruginosa) [mm] | inhibition zone (IZ) (Staphylococcus aureus) [mm] | inhibition zone (IZ) (Aspergillus flavus) [mm] | inhibition zone (IZ) (Talaromyces marneffei) [mm] | inhibition zone (IZ) [1] [mm] | inhibition zone (IZ) (Klebsiella pneumoniae) [mm] | inhibition zone (IZ) (Aspergillus fumigatus) [mm]
25 (≈ 66.3 µM) | 25 (≈ 66.3 µM) | 25 (≈ 66.3 µM) | 25 (≈ 66.3 µM) | 25 (≈ 66.3 µM) | 25 (≈ 66.3 µM) | 25 (≈ 66.3 µM) | 25 (≈ 66.3 µM) | Cc1ccccc1OCc1ccccc1-c1nnc(-c2ccc(Cl)cc2)o1 | <10 | <10 | <10 | <10 | <10 | <10 | <10 | <10
25 (≈ 66.3 µM) | 25 (≈ 66.3 µM) | 25 (≈ 66.3 µM) | 25 (≈ 66.3 µM) | 25 (≈ 66.3 µM) | 25 (≈ 66.3 µM) | 25 (≈ 66.3 µM) | 25 (≈ 66.3 µM) | Cc1cccc(OCc2ccccc2-c2nnc(-c3ccc(Cl)cc3)o2)c1 | <10 | <10 | <10 | <10 | <10 | <10 | <10 | <10
25 (≈ 66.3 µM) | 25 (≈ 66.3 µM) | 25 (≈ 66.3 µM) | 25 (≈ 66.3 µM) | 25 (≈ 66.3 µM) | 25 (≈ 66.3 µM) | 25 (≈ 66.3 µM) | 25 (≈ 66.3 µM) | Cc1ccc(OCc2ccccc2-c2nnc(-c3ccc(Cl)cc3)o2)cc1 | <10 | <10 | <10 | <10 | <10 | <10 | <10 | <10
25 (≈ 62.9 µM) | 25 (≈ 62.9 µM) | 25 (≈ 62.9 µM) | 25 (≈ 62.9 µM) | 25 (≈ 62.9 µM) | 25 (≈ 62.9 µM) | 25 (≈ 62.9 µM) | 25 (≈ 62.9 µM) | Clc1ccc(OCc2ccccc2-c2nnc(-c3ccc(Cl)cc3)o2)cc1 | <10 | <10 | <10 | <10 | <10 | <10 | <10 | <10
25 (≈ 63.5 µM) | 25 (≈ 63.5 µM) | 25 (≈ 63.5 µM) | 25 (≈ 63.5 µM) | 25 (≈ 63.5 µM) | 25 (≈ 63.5 µM) | 25 (≈ 63.5 µM) | 25 (≈ 63.5 µM) | Cc1ccccc1OCc1ccccc1-c1nnc(-c2cccc3ncccc23)o1 | <10 | <10 | <10 | <10 | <10 | <10 | <10 | <10
25 (≈ 63.5 µM) | 25 (≈ 63.5 µM) | 25 (≈ 63.5 µM) | 25 (≈ 63.5 µM) | 25 (≈ 63.5 µM) | 25 (≈ 63.5 µM) | 25 (≈ 63.5 µM) | 25 (≈ 63.5 µM) | Cc1cccc(OCc2ccccc2-c2nnc(-c3cccc4ncccc34)o2)c1 | <10 | <10 | <10 | <10 | <10 | <10 | <10 | <10
25 (≈ 63.5 µM) | 25 (≈ 63.5 µM) | 25 (≈ 63.5 µM) | 25 (≈ 63.5 µM) | 25 (≈ 63.5 µM) | 25 (≈ 63.5 µM) | 25 (≈ 63.5 µM) | 25 (≈ 63.5 µM) | Cc1ccc(OCc2ccccc2-c2nnc(-c3cccc4ncccc34)o2)cc1 | <10 | <10 | <10 | <10 | <10 | <10 | <10 | <10
25 (≈ 60.4 µM) | 25 (≈ 60.4 µM) | 25 (≈ 60.4 µM) | 25 (≈ 60.4 µM) | 25 (≈ 60.4 µM) | 25 (≈ 60.4 µM) | 25 (≈ 60.4 µM) | 25 (≈ 60.4 µM) | Clc1ccc(OCc2ccccc2-c2nnc(-c3cccc4ncccc34)o2)cc1 | <10 | <10 | <10 | <10 | <10 | <10 | <10 | <10
25 (≈ 59.3 µM) | 25 (≈ 59.3 µM) | 25 (≈ 59.3 µM) | 25 (≈ 59.3 µM) | 25 (≈ 59.3 µM) | 25 (≈ 59.3 µM) | 25 (≈ 59.3 µM) | 25 (≈ 59.3 µM) | Cc1ccccc1OCc1ccccc1-c1nnc(-c2cccc(Br)c2)o1 | <10 | <10 | <10 | <10 | <10 | <10 | <10 | <10
25 (≈ 59.3 µM) | 25 (≈ 59.3 µM) | 25 (≈ 59.3 µM) | 25 (≈ 59.3 µM) | 25 (≈ 59.3 µM) | 25 (≈ 59.3 µM) | 25 (≈ 59.3 µM) | 25 (≈ 59.3 µM) | Cc1cccc(OCc2ccccc2-c2nnc(-c3cccc(Br)c3)o2)c1 | <10 | <10 | <10 | <10 | <10 | <10 | <10 | <10
25 (≈ 59.3 µM) | 25 (≈ 59.3 µM) | 25 (≈ 59.3 µM) | 25 (≈ 59.3 µM) | 25 (≈ 59.3 µM) | 25 (≈ 59.3 µM) | 25 (≈ 59.3 µM) | 25 (≈ 59.3 µM) | Cc1ccc(OCc2ccccc2-c2nnc(-c3cccc(Br)c3)o2)cc1 | <10 | <10 | <10 | <10 | <10 | <10 | <10 | <10
25 (≈ 56.6 µM) | 25 (≈ 56.6 µM) | 25 (≈ 56.6 µM) | 25 (≈ 56.6 µM) | 25 (≈ 56.6 µM) | 25 (≈ 56.6 µM) | 25 (≈ 56.6 µM) | 25 (≈ 56.6 µM) | Clc1ccc(OCc2ccccc2-c2nnc(-c3cccc(Br)c3)o2)cc1 | <10 | <10 | <10 | <10 | <10 | <10 | <10 | <10
12.5 (≈ 31.4 µM) | 12.5 (≈ 31.4 µM) | 12.5 (≈ 31.4 µM) | 12.5 (≈ 31.4 µM) | 12.5 (≈ 31.4 µM) | 12.5 (≈ 31.4 µM) | 12.5 (≈ 31.4 µM) | 12.5 (≈ 31.4 µM) | Cc1cccc(OCc2ccccc2-c2nn(CN3CCOCC3)c(=S)o2)c1 | 11 | 11 | 11 | 11 | 11 | 11 | 11 | 11
12.5 (≈ 31.4 µM) | 12.5 (≈ 31.4 µM) | 12.5 (≈ 31.4 µM) | 12.5 (≈ 31.4 µM) | 12.5 (≈ 31.4 µM) | 12.5 (≈ 31.4 µM) | 12.5 (≈ 31.4 µM) | 12.5 (≈ 31.4 µM) | Cc1ccccc1OCc1ccccc1-c1nn(CN2CCOCC2)c(=S)o1 | 11 | 11 | 11 | 11 | 11 | 11 | 11 | 11
6.25 (≈ 13.3 µM) | 6.25 (≈ 13.3 µM) | 6.25 (≈ 13.3 µM) | 6.25 (≈ 13.3 µM) | 6.25 (≈ 13.3 µM) | 6.25 (≈ 13.3 µM) | 6.25 (≈ 13.3 µM) | 6.25 (≈ 13.3 µM) | Cc1ccccc1OCc1ccccc1-c1nn(CNc2cccc(C(F)(F)F)c2)c(=S)o1 | 16 | 16 | 16 | 16 | 16 | 16 | 16 | 16
12.5 (≈ 31.4 µM) | 12.5 (≈ 31.4 µM) | 12.5 (≈ 31.4 µM) | 12.5 (≈ 31.4 µM) | 12.5 (≈ 31.4 µM) | 12.5 (≈ 31.4 µM) | 12.5 (≈ 31.4 µM) | 12.5 (≈ 31.4 µM) | Cc1ccc(OCc2ccccc2-c2nn(CN3CCOCC3)c(=S)o2)cc1 | 11 | 11 | 11 | 11 | 11 | 11 | 11 | 11
12.5 (≈ 29.9 µM) | 12.5 (≈ 29.9 µM) | 12.5 (≈ 29.9 µM) | 12.5 (≈ 29.9 µM) | 12.5 (≈ 29.9 µM) | 12.5 (≈ 29.9 µM) | 12.5 (≈ 29.9 µM) | 12.5 (≈ 29.9 µM) | S=c1oc(-c2ccccc2COc2ccc(Cl)cc2)nn1CN1CCOCC1 | 11 | 11 | 11 | 11 | 11 | 11 | 11 | 11
